The source made the active and inactive calls. The calls are words filed in the database; no cut-off is given here.
Tests used:
Type in all cases: functional
Mus musculus [1] = organism: Mus musculus; test: Geometric mean titer of mice receiving 50 ug compound along with vaccine was determined after 21 days
Procedure, shortened: (§1)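 ICR/Ha mice, groups of eight, were injected with an influenza hemagglutinin antigen vaccine plus adjuvant. Hemagglutination-inhibition antibody was assayed in sera taken 21 days post-injection. Titer is the reciprocal of the serum dilution, reported as the group geometric mean.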

Mus musculus [2] = organism: Mus musculus; test: Mitogenic activity is evaluated in vitro against splenocyte culture from C58 mice; NA means no activity
Procedure, shortened: (§2)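 Washed splenocytes from C58 mice were plated at 6 x 10^5 viable lymphocytes per well in RPMI 1640 with 10% fetal calf serum. Compound dilutions were added with Con A, E. coli LPS, or medium alone and incubated at 37 °C for 3-4 days. [3H]thymidine was then added, and cells were harvested 4 h later. Counts are geometric means of four replicate wells.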

Mus musculus [3] = organism: Mus musculus; test: Geometric mean titer of mice receiving 5 ug compound along with vaccine was determined after 21 days; procedure, shortened: as §1
Mus musculus [4] = organism: Mus musculus; test: Mitogenic activity is evaluated in vitro against splenocyte culture from C58 mice; mitogenic; procedure, shortened: as §2

| SMILES | Activity (Mus musculus [1]) | Activity (Mus musculus [2]) | Activity (Mus musculus [3]) | Activity (Mus musculus [4]) |
| --- | --- | --- | --- | --- |
| CC(C)CCC[C@@H](C)[C@H]1CC[C@H]2[C@@H]3CC=C4C[C@@H](OCCCCCCS[C@@H]5O[C@@H](CO)[C@@H](O[C@@H]6O[C@@H](CO)[C@H](O)[C@H](O)[C@@H]6O)[C@H](O)[C@@H]5O)CC[C@]4(C)[C@H]3CC[C@]12C | 40 | inactive |  |  |
| CC1OC(SCCC23C[C@H]4C[C@@H](C2)C[C@@H](C3)C4)C(O)C(O)C1O (stereo partly specified) |  |  | 47.57 |  |
| CC(C)CCCC(C)C1CCC2C3CC=C4CC(OCCCCCCSC5OC(C)C(O)C(O)C5O)CCC4(C)C3CCC12C (stereo unspecified) |  | inactive | 28.28 |  |
| CC1OC(SCCCc2ccc(C(F)(F)C(F)(F)c3ccccc3)cc2)C(O)C(O)C1O (stereo unspecified) |  |  | 33.64 |  |
| CCCCCCCC/C=C\CCCCCCCCSC1OC(C)C(O)C(O)C1O (stereo unspecified) |  |  | 61.69 |  |
| CC(=O)N[C@H]1C(O)O[C@H](CO)[C@@H](O)[C@@H]1O[C@H](C)C(=O)N[C@@H](C)C(=O)N[C@H](CCC(=O)O)C(N)=O (stereo partly specified) [MURAMYL DIPEPTIDE] | 40 |  |  | Mitogenic |
| CC(C)CCCC(C)C1CCC2C3CC=C4CC(OCCC#CCCSC5OC(C)C(O)C(O)C5O)CCC4(C)C3CCC12C (stereo unspecified) | 33.64 | inactive |  |  |
